Experimental data: ChEMBL document CHEMBL1141882, “Synthesis and biological testing of purine derivatives as potential ATP-competitive kinase inhibitors” (J Med Chem, 2005)

Legend:
[1] = target: cAMP-dependent protein kinase (PKA) (Homo sapiens) (UniProt P22694+P17612+P22612); experiment: Inhibition of human cAMP-dependent protein kinase (PKA); assay type: protein assay; design: concentration or dose not given beside the values; conditions: concentration not given here
[2] = target: Rho-associated protein kinase 2 (Homo sapiens) (UniProt O75116); experiment: Inhibition of human Rho-dependent protein kinase-II at 30 uM
Sequence of Rho-associated protein kinase 2 (Homo sapiens) (O75116 whole entry, looked up): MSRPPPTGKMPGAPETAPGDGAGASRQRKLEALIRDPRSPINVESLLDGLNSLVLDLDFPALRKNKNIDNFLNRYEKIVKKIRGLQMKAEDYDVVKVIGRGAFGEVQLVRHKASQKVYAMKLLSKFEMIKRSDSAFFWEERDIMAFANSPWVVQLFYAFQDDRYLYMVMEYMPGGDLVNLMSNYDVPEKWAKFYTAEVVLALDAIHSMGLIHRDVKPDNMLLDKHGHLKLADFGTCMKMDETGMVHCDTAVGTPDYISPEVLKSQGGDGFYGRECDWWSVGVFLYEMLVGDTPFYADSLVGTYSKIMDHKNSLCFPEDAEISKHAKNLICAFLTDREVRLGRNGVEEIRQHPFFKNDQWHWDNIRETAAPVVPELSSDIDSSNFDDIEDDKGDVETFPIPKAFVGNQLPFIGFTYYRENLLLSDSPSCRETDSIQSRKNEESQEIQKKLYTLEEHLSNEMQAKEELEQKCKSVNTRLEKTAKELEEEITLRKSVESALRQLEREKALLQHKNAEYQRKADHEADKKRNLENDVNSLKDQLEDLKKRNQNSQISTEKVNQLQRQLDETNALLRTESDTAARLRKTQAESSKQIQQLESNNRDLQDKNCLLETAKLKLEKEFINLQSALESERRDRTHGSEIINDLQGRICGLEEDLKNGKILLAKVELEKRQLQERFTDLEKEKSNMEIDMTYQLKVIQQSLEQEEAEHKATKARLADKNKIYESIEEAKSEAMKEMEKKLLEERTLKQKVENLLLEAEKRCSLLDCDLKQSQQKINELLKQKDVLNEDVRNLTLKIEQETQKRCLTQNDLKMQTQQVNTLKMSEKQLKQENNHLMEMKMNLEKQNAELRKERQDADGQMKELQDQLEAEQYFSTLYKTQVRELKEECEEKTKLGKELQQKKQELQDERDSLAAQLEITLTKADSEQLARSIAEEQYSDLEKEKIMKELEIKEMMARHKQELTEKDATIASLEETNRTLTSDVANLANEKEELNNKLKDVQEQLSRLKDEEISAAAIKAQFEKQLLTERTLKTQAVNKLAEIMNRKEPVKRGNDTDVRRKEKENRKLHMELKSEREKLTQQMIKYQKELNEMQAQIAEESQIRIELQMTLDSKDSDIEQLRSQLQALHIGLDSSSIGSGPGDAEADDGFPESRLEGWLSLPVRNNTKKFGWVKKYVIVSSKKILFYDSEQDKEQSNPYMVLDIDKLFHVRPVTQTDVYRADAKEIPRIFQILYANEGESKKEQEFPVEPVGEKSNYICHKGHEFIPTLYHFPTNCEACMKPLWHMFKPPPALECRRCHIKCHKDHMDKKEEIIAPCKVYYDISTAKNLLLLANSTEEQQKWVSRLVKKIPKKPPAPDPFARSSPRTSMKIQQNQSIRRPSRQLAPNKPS

[3] = target: Glycogen synthase kinase-3 beta (Homo sapiens) (UniProt P49841); experiment: Inhibition of human Glycogen synthase kinase-3 beta at 30 uM
Summary of the method: (§1)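 Kinase activity assayed with ATP at 100 µM, deliberately higher than usual assay ATP levels because the inhibitors are assumed ATP-competitive. Results are reported as percent inhibition of each kinase.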

[4] = target: Dual specificity mitogen-activated protein kinase kinase 1 (Homo sapiens) (UniProt Q02750); experiment: Inhibition of human Mitogen activated protein kinase kinase 1 (MEK1) at 30 uM; summary of the method: as §1
[5] = target: Mitogen-activated protein kinase 10 (Rattus norvegicus) (UniProt P49187); experiment: Inhibition of rat c-Jun N-terminal kinase-3 at 30 uM; summary of the method: as §1
Sequence of Mitogen-activated protein kinase 10 (Rattus norvegicus) (P49187 whole entry): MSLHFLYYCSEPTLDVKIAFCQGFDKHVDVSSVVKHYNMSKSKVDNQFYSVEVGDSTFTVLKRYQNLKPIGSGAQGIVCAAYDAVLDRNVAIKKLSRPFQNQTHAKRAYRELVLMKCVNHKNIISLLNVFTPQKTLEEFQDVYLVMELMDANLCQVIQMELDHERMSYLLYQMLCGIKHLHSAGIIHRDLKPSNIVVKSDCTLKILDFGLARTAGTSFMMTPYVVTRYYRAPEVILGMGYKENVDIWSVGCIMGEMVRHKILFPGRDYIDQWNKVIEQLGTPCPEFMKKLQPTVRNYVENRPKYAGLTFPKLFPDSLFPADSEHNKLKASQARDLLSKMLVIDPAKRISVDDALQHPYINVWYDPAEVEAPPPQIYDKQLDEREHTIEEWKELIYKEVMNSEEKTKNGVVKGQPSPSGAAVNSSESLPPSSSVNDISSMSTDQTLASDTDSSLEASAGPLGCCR

[6] = target: RAC-alpha serine/threonine-protein kinase (Homo sapiens) (UniProt P31749); experiment: Inhibition of human Protein kinase B alpha at 30 uM; summary of the method: as §1
Sequence of RAC-alpha serine/threonine-protein kinase (Homo sapiens) (P31749 whole entry): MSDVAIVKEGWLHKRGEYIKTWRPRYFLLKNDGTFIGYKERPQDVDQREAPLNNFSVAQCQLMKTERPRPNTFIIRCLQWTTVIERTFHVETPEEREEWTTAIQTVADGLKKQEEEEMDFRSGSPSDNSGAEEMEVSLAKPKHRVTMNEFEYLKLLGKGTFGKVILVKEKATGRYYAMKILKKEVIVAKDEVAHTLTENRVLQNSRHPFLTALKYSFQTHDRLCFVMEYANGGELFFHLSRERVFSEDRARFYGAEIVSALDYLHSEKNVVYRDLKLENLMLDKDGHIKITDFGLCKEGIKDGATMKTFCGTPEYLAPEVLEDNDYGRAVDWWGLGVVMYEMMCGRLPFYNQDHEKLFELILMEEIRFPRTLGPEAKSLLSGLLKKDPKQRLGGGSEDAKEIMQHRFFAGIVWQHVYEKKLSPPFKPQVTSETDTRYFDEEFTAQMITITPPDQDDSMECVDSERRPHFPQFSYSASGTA

[7] = target: Ca2+/calmodulin-dependent protein kinase II (CaM kinase II) (Rattus norvegicus) (UniProt P11275+P08413+P15791+P11730); experiment: Inhibition of rat Calcium/calmodulin-dependent protein kinase type II at 30 uM; assay type: protein assay; summary of the method: as §1
[8] = target: Mitogen-activated protein kinase 9 (Homo sapiens) (UniProt P45984); experiment: Inhibition of human c-Jun N-terminal kinase-2 alpha-2 at 30 uM; summary of the method: as §1
Sequence of Mitogen-activated protein kinase 9 (Homo sapiens) (P45984 whole entry, looked up): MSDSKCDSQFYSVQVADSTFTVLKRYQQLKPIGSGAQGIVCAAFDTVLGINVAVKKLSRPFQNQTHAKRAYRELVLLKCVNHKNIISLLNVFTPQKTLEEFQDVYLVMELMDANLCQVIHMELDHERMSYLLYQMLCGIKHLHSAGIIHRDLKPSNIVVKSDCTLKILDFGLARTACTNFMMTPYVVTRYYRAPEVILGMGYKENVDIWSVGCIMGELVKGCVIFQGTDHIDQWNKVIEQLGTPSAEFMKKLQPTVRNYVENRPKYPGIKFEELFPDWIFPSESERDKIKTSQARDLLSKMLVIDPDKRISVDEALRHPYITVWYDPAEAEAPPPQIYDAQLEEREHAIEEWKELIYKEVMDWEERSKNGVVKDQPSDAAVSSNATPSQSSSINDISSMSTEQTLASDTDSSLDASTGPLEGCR

[9] = target: Mitogen-activated protein kinase 8 (Homo sapiens) (UniProt P45983); experiment: Inhibition of human c-Jun N-terminal kinase-1 alpha-1 at 30 uM; summary of the method: as §1
[10] = target: Protein kinase C alpha type (Homo sapiens) (UniProt P17252); experiment: Inhibition of human Protein kinase C alpha; design: concentration or dose not given beside the values; conditions: concentration not given here
[11] = target: Mitogen-activated protein kinase 1 (Homo sapiens) (UniProt P28482); experiment: Inhibition of human Mitogen-activated protein kinase 1 at 30 uM
[12] = target: Tyrosine-protein kinase Lck (Homo sapiens) (UniProt P06239); experiment: Inhibition of human lymphocyte protein tyrosine kinase Lck at 30 uM; summary of the method: as §1
[13] = target: Mitogen-activated protein kinase 14 (Homo sapiens) (UniProt Q16539); experiment: Inhibition of human stress-activated protein kinase-2 alpha (p38 MAP-kinase) at 30 uM; summary of the method: as §1
Sequence of Mitogen-activated protein kinase 14 (Homo sapiens) (Q16539 whole entry): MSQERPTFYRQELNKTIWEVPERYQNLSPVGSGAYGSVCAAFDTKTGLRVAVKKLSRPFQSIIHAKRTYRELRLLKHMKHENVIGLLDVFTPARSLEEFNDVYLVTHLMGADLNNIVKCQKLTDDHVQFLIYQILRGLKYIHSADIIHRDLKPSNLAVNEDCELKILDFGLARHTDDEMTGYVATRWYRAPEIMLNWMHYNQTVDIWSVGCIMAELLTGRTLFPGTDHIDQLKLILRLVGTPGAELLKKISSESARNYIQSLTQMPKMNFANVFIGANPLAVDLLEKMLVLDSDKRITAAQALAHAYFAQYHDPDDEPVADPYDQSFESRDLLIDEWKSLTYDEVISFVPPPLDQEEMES

[14] = target: RAF proto-oncogene serine/threonine-protein kinase (Homo sapiens) (UniProt P04049); experiment: Inhibition of human RAF proto-oncogene serine/threonine-protein kinase at 30 uM; summary of the method: as §1
Sequence of RAF proto-oncogene serine/threonine-protein kinase (Homo sapiens) (P04049 whole entry): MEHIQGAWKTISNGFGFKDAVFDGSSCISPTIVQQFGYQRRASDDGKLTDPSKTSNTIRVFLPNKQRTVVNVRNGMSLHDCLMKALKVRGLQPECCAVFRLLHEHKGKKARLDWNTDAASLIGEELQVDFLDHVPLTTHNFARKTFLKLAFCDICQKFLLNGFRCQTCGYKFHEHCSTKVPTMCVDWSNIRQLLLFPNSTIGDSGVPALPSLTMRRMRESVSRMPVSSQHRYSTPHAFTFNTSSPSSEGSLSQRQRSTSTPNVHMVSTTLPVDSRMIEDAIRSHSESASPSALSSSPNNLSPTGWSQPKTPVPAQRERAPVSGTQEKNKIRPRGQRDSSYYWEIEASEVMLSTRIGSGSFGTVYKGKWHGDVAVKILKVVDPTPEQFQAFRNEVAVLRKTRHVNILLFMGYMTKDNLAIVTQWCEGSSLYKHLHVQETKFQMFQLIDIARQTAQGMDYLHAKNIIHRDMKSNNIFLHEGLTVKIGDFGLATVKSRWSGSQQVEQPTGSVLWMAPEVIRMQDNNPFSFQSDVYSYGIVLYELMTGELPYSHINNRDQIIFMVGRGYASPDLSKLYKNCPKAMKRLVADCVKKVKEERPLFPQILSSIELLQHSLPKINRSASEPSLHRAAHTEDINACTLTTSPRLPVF

[15] = target: Mitogen-activated protein kinase 1 (Homo sapiens) (UniProt P28482); experiment: Inhibition of human Mitogen-activated protein kinase 2 at 30 uM; summary of the method: as §1
Target sequence in this assay (P28482 whole entry): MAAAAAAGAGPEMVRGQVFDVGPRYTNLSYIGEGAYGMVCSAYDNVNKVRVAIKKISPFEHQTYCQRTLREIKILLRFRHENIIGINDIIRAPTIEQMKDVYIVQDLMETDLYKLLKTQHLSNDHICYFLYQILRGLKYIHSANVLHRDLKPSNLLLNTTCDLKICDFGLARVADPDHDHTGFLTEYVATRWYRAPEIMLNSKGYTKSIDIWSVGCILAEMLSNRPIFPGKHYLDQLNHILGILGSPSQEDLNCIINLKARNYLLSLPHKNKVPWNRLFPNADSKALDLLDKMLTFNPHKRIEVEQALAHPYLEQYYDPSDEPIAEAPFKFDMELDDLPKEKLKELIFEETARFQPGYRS

Row | inhibition [1] [%] | inhibition [2] [%] | inhibition [3] [%] | inhibition [4] [%] | inhibition [5] [%] | inhibition [6] [%] | inhibition [7] [%] | inhibition [8] [%] | inhibition [9] [%] | inhibition [10] [%] | inhibition [11] [%] | inhibition [12] [%] | inhibition [13] [%] | inhibition [14] [%] | inhibition [15] [%] | Compound
1 | 32 | 48 | 13 | 19 | 11 | 14 | 0 | 0 | 0 | 6 | 22 | 39 | 34 | 19 | 33 | c1ccc(Nc2ncnc3[nH]cnc23)cc1
2 | 0 | 42 | 4 | 36 | 5 | 0 | 3 | 6 | 2 | 15 |  | 52 | 79 | 43 | 2 | Fc1ccc(Sc2[nH]cnc3nccc2-3)cc1
3 | 13 | 28 | 35 | 7 | 7 | 4 | 0 | 0 | 1 | 11 |  | 22 | 50 | 53 | 12 | c1ccc(CSc2ncnc3[nH]cnc23)cc1
4 | 0 | 4 | 10 | 0 | 12 | 8 | 5 | 0 | 0 | 15 |  | 13 | 5 | 7 | 4 | Fc1ccc(C[n+]2c[nH]c3ncncc32)cc1
5 | 0 | 0 | 3 | 4 | 0 | 5 | 0 | 1 | 0 | 0 |  | 0 | 11 | 5 | 0 | CSc1ccc(-c2nc3c(Sc4ccccc4)ncnc3n2C)cc1
6 | 11 | 16 | 0 | 1 | 0 | 0 | 0 | 1 | 1 | 8 |  | 11 | 12 | 3 | 6 | c1ccc(Oc2ncnc3[nH]cnc23)cc1
7 | 0 | 1 | 4 | 3 | 6 | 4 | 8 | 0 | 0 | 8 |  | 30 | 27 | 0 | 0 | Cn1c(-c2ccc([S+](C)[O-])cc2)nc2c(Sc3ccccc3)ncnc21 (centres undefined)
8 | 0 | 0 | 8 | 3 | 0 | 0 | 0 | 0 | 0 | 0 |  | 16 | 27 | 0 | 0 | Fc1ccc(Cn2cnc3c(Sc4ccc(F)cc4)ncnc32)cc1
9 | 7 | 1 | 5 | 3 | 30 | 0 | 2 | 0 | 0 | 7 |  | 0 | 8 | 9 | 3 | c1ccc(Cc2[nH]cnc3ncnc2-3)cc1
10 | 0 | 7 | 13 | 4 | 13 | 9 | 7 | 4 | 0 | 18 |  | 7 | 6 | 10 | 7 | c1ccc(C[n+]2c[nH]c3ncncc32)cc1
11 | 0 | 1 | 10 | 6 | 5 | 4 | 0 | 7 | 1 | 13 |  | 6 | 22 | 12 | 0 | Cn1cnc2c(SCc3ccccc3)ncnc21
12 | 7 | 1 | 5 | 3 | 30 | 0 | 2 | 0 | 0 | 7 |  | 0 | 8 | 9 | 3 | COc1ncnc2ncn(Cc3ccc(F)cc3)c12
